Screening data (PubChem BioAssay)
Sampled rows, rich in hits. Any-hit rate of the full collection: about 2%.
ATG4B inh: inhibitors of human ATG4B cysteine protease. ATG4B cleavage of LC3-PLA2, NBD-HPC fluorescence, 1 h. inhibition, % at 8.33 µM. 0.51% of 340,000 active. AID 504462
Rpn11 inh: blocks the human proteasome subunit Rpn11. O00487. human 26S proteasome, Ub4-pepOG fluorescence polarization; 20S core pre-blocked with epoxomicin. inhibition, % at 20 µM. 0.59% of 360,000 active. AID 588493;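 active = inhibition at 20 µM, scaled to each plate's controls, above about 33%, limit read from the data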
SENP1 inh: SENP1 (human) catalytic domain inhibition; inhibition, % at 10 µM; 0.21% of 360,000 active; Q9P0U3; recombinant SENP1 catalytic domain, CyPet-SUMO1-YPet FRET cleavage; AID 624204;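 active = inhibition at least 30% at 10 µM, raw YFP signal under a set limit, fluorescence ratio 0.5 to 1.5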
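Test system: recombinant human SENP1 catalytic domain, His6-tagged / Medium: pH 8 Tris buffer with EDTA, NaCl, BME, BSA, NP40, catalase / Also added: SUMO1 FRET substrate flanked by Cypet and Ypet, 25 nM / Times: 50 min reaction at room temperature / Signal: FRET, CFP and YFP emission / Control set: no-enzyme low control and enzyme-plus-DMSO high control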
CSN deneddyl inh: inhibitors of human CSN-mediated cullin deneddylation; Purified CSN, SCF-Nedd8-OG deneddylation, fluorescence polarization; AID 651999; 0.38% of 360,000 active; inhibition, % at 12.5 µM;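 active = pattern-corrected inhibition above about 35%, with an unprinted fluorescence ratio check between 0.5 and 1.5, limit read from the data, passing the limit was not always enough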
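Assay system: Purified human Csn5 enzyme expressed in HEK293T cells | Amount: Enzyme 0.24 nM | Measured by: Fluorescence polarization readout | Medium: Tris/NaCl/DTT buffer, pH 7.5 | Compound dosing: One concentration, 12.5 µM, 0.25% DMSO | Times: 90 min incubation of compound, enzyme and substrate at room temperature | Control set: no-enzyme wells high, enzyme-with-substrate wells low | Read-out: % inhibition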
TPT1 inh: inhibitors of Candida albicans tRNA 2'-phosphotransferase TPT1 | recombinant caTPT1, FP RNA substrate dephosphorylation | inhibition, % at 5 µM | 0.81% of 300,000 active | AID 1962;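 active = inhibition above the mean of all tested compounds plus 3 SD, set per screening campaign, cut at about 24% in these data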
HNF4A DNA FP: change in binding of human HNF4 alpha to DNA | P41235 | HNF4a-FITC DNA binding, fluorescence polarization, 1 h | activity change, % at 10 µM | 0.3% of 360,000 active; in the data active = activity change above about 30%, passing the limit was not always enough
caTPT1 confirm: confirmation of Candida albicans TPT1 inhibitors; shares compounds with TPT1 inh; recombinant caTPT1, fluorescence polarization, RNase T1 coupled; inhibition, % at 5 µM; 74% of 2,400 active;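 active = inhibition above the primary screen limit, the mean inhibition of all tested compounds plus 3 SD, cut at about 25% in these data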
RNase T1 counter: blocks Aspergillus oryzae RNase T1, a TPT1 counter-screen | shares compounds with TPT1 inh | inhibition, % at 5 µM | AID 2153 | 83% of 2,400 active | RNase T1 cleavage, fluorescence polarization, 1536-well;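 active = inhibition above the solvent-only control well mean plus 3 SD, limit set per screening run, cut at about 23% in these data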;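 also: inhibitors block cleavage so intact labeled substrate keeps polarization high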
Target sequence (P00651 whole entry, looked up): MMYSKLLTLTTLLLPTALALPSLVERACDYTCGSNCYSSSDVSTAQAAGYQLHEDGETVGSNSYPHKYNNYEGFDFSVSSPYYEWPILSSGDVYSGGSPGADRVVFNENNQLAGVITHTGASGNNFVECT
Rpn11 inh conf: Rpn11 inhibition confirmation, single concentration | inhibition, % at 20 µM | purified human 26S proteasome, Ub4-pepOG fluorescence polarization; proteasome pretreated with epoxomicin | shares compounds with Rpn11 inh | 29% of 1,900 active
MMP-2 counter-1: counter-screen for RPN11 inhibitors: inhibition of human MMP-2; shares compounds with Rpn11 inh; recombinant MMP-2, FRET peptide cleavage fluorescence; inhibition, % at 20 µM; 4% of 1,900 active;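 also: human MMP-2 activated beforehand with APMA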
Target sequence (P08253 whole entry, looked up): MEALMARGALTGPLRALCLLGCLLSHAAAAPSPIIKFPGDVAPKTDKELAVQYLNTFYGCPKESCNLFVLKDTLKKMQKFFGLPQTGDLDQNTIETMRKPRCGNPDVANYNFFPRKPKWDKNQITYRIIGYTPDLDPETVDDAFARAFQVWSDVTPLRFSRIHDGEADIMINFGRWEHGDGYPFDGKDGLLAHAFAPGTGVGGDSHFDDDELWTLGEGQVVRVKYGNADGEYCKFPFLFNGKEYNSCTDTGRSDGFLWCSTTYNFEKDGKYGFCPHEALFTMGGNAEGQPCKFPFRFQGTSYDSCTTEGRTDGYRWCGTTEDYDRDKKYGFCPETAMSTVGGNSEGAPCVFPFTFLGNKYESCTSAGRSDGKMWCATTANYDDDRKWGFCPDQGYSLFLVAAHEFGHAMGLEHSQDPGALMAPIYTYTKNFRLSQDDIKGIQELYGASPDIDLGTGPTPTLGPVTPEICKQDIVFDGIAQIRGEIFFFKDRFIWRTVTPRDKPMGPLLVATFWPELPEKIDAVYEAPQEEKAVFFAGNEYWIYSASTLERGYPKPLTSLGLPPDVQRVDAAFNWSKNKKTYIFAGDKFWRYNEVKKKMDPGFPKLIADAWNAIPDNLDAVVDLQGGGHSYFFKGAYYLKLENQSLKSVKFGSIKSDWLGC
Thrombin FP: blocks bovine thrombin, flagging nonselective RPN11 hits; AID 602333; 13% of 1,900 active; bovine thrombin cleavage of Ub4-pepOG, fluorescence polarization; inhibition, % at 20 µM; shares compounds with Rpn11 inh;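 active = mean inhibition at least 40% at 20 µM, or signal 3 deviations below plate average, so some actives read negative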
SENP1 inh conf: SENP1 (human) inhibition, single concentration confirmation. 34% of 520 active. shares compounds with SENP1 inh. inhibition, % at 10 µM. recombinant SENP1, CyPet-SUMO1-YPet FRET cleavage; in the data active = inhibition mostly above about 35%, no sharp cut-off; inactive = mostly below about 32%
SENP1 kin conf: confirmation of human SENP1 SUMO protease inhibitors, kinetic; shares compounds with SENP1 inh; recombinant SENP1, CyPet-SUMO1-YPet FRET kinetic cleavage; inhibition, % at 10 µM; 26% of 520 active; AID 651690; in the data active = inhibition mostly above about 32%, no sharp cut-off; inactive = mostly below about 29%
CSN5 deneddyl: Csn5 (human) deneddylation inhibition, single-concentration validation; shares compounds with CSN deneddyl inh; Csn5 deneddylation of SCF-Nedd8OG, fluorescence polarization, 90 min; inhibition, % at 16.6 µM; 62% of 540 active; AID 720654; in the data active = inhibition above about 50%
MMP-2 counter-2: counter-screen for CSN deneddylation inhibitors: human MMP-2 inhibition. recombinant MMP-2, FRET substrate fluorescence, 60 min. 33% of 540 active. inhibition, % at 16.6 µM. shares compounds with CSN deneddyl inh;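 active = corrected plate-normalized z-score of 5 or more, or -5 or less, or inhibition of 15% or more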
Thrombin cntr: counter-screen for CSN deneddylation inhibitors: bovine thrombin inhibition. shares compounds with CSN deneddyl inh. bovine thrombin cleavage of Ub4-pepOG, fluorescence polarization. inhibition, % at 16.6 µM. 49% of 540 active. AID 720656;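 active = inhibition at or above a set limit, with a fluorescence interference ratio between 0.5 and a set maximum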
Large screens that a line does not name were inactive (follow-up assays come after a bar, where shown). Rule as the data show it, unless noted: active = inhibition above about 40%; inactive = the rest.

CCOc1cc([N+](=O)[O-])cc2c1C(=O)Nc1ccccc1O2	SENP1 inh 53.9, CSN deneddyl inh 43.3, TPT1 inh 29.8 (not shown: Rpn11 inh) | caTPT1 confirm 44.4 | RNase T1 counter 54.7 | SENP1 inh conf inactive | SENP1 kin conf inactive
Cc1ccc(C(=O)CCC(=O)NNC(=O)c2ccccc2O)cc1	none (no result: TPT1 inh)
N#C/C(C(N)=O)=C1/SC(Cc2ccc(F)cc2)C(=O)N1c1ccccc1 (stereo not given)	SENP1 inh 70.2, TPT1 inh 27.7 | caTPT1 confirm inactive | RNase T1 counter inactive | SENP1 inh conf inactive | SENP1 kin conf inactive
CC(C)=CCC/C(C)=C/CC/C(C)=C/COc1ccc2ccc(=O)oc2c1	none (no result: TPT1 inh)
CC1(C(=O)NS(=O)(=O)c2ccccc2)CCN1C(=O)COc1ccc(Cl)cc1 (stereo not given)	none (no result: ATG4B inh, TPT1 inh)
O=C(OCc1cn([C@@H]2C[C@H](c3ccccc3)N(Cc3cccs3)C[C@H]2O)nn1)c1ccccc1	none (no result: ATG4B inh, TPT1 inh)
O=C(CCN1CCCCC1)N1CCc2c([nH]c3ccccc23)C1c1cccnc1 (stereo not given)	none (no result: TPT1 inh)
CCOC(=O)/C(C#N)=C/c1cc2ccccc2nc1Cl	none
O=C(/C=C/c1ccc([N+](=O)[O-])cc1)/C=C/c1ccco1	CSN deneddyl inh 46.4, TPT1 inh 26.8 (no result: ATG4B inh) | caTPT1 confirm inactive | RNase T1 counter 31.4 | CSN5 deneddyl 76.7 | MMP-2 counter-2 inactive | Thrombin cntr inactive
CCOC1=C2CN(S(=O)(=O)c3ccc(C)cc3)CC[C@@H]2N(S(=O)(=O)c2ccc(C)cc2)[C@H](c2ccccc2)C1	none (no result: ATG4B inh, TPT1 inh)
O=C(NC1CCCC1)C(c1ccco1)N1CCN(c2c(Cl)cncc2Cl)CC1 (stereo not given)	none (no result: ATG4B inh, Rpn11 inh, TPT1 inh)
COc1ccccc1-n1cc([C@@H]2C[C@H]3CN(c4ccccc4)C(=O)[C@]34CCCN24)cn1	CSN deneddyl inh 54.4, TPT1 inh 60.4, HNF4A DNA FP 64.7 (not shown: Rpn11 inh) | caTPT1 confirm 46.6 | RNase T1 counter 61.0 | CSN5 deneddyl 69.4 | MMP-2 counter-2 inactive | Thrombin cntr 36.6
COc1ccc(C(=O)Nc2nnc(Cc3ccc(OC)c(OC)c3)s2)c(OC)c1	none
C=C(C)C(=O)Nc1ccc2nn(-c3ccccc3O)nc2c1	none (no result: ATG4B inh, TPT1 inh)
CCOc1ccc(OCCC(=O)OCC(=O)Nc2cc(OCC)c(N3CCOCC3)cc2OCC)cc1	none
Cn1c(=NC(=O)C2=NNC(=O)CC2)sc2ccccc21	none
COc1cc2nc(C(C)(C)C)oc(=O)c2cc1OC	none
COc1ccc2c(C)cc(SCC(=O)N3CCOCC3)nc2c1	Rpn11 inh 40.1, SENP1 inh 67.5, TPT1 inh 72.5 | caTPT1 confirm 61.2 | RNase T1 counter 72.6 | Rpn11 inh conf 40.8 | MMP-2 counter-1 inactive | Thrombin FP inactive | SENP1 inh conf 49.6 | SENP1 kin conf 36.2
O=C1/C(=C/c2ccc([N+](=O)[O-])cc2)C=C(c2ccccc2)N1c1ccccc1	Rpn11 inh 40.3, SENP1 inh 40.1, TPT1 inh 34.6 | caTPT1 confirm inactive | RNase T1 counter 22.9 | Rpn11 inh conf inactive | MMP-2 counter-1 inactive | Thrombin FP inactive | SENP1 inh conf inactive | SENP1 kin conf inactive
Cc1noc(C)c1S(=O)(=O)N(C)C[C@H]1Oc2c(NC(=O)NC(C)C)cccc2C(=O)N([C@H](C)CO)C[C@@H]1C	none (no result: TPT1 inh)
CCOC(=O)c1ccc(NCn2c(=O)oc3ccccc32)cc1	SENP1 inh 53.9, TPT1 inh 30.6 (not shown: Rpn11 inh) | caTPT1 confirm 44.4 | RNase T1 counter 57.5 | SENP1 inh conf inactive | SENP1 kin conf inactive
O=C(NC(=S)Nc1ccc2nc[nH]c2c1)c1ccccc1	none
COc1ccc(NC2=Nc3cccc4cccc2c34)cc1	Rpn11 inh 49.9, SENP1 inh 77.4, TPT1 inh 26.2 | caTPT1 confirm 37.2 | RNase T1 counter 48.5 | Rpn11 inh conf inactive | MMP-2 counter-1 inactive | Thrombin FP inactive | SENP1 inh conf 57.4 | SENP1 kin conf inactive
O=C(Cc1ccccc1)N/N=C/c1ccc(-c2ccc([N+](=O)[O-])cc2)o1	none
CCCCc1ccc(-c2csc(/C(C#N)=C/c3ccco3)n2)cc1	none
Cc1ccc(S(=O)(=O)CCSc2nc(C)cc(C(F)(F)F)c2C#N)cc1	SENP1 inh 72.4, TPT1 inh 39.8 (not shown: Rpn11 inh) | caTPT1 confirm 57.7 | RNase T1 counter 69.4 | SENP1 inh conf inactive | SENP1 kin conf inactive
Cn1c(=O)c(=O)n(C)c2cc(N3CCCC3)c(NS(=O)(=O)c3ccc(Cl)cc3)cc21	none
CC(C)Nc1ccc(C(CC(N)=O)NC(=O)Cc2cccc3ccccc23)cc1[N+](=O)[O-] (stereo not given)	SENP1 inh 40.6, TPT1 inh 74.5 (not shown: Rpn11 inh) | caTPT1 confirm 85.0 | RNase T1 counter 94.7 | SENP1 inh conf inactive | SENP1 kin conf inactive
